Shown are actives, neighbours in structure and some others; about 3.2% of the full set was active somewhere.
NR2E3 ag-1: activates human photoreceptor nuclear receptor NR2E3. Q9Y5X4. actives 0.12% (n = 320,000). AID 2300. inhibition of corepressor binding, % at 4.78 µM. GST-NR2E3/biotin-RetCOR TR-FRET, 1536-well;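 active = percent inhibition above the cutoff of mean plus 3 SD of all tested compounds, set per screening campaign, cut at about 20% in these data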;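 note: 0% = DMSO wells and 100% = biotin wells as full block of FRET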
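System: GST-tagged NR2E3 plus biotinylated RetCOR corepressor; Buffer or medium: pH 7.5 Tris-based buffer; Probe or stimulus: RetCOR corepressor, biotinylated, 7 nM; Doses: compound at 4.8 µM, single dose; Schedule: 5 h incubation at 4 °C; Technique: time-resolved FRET; Evaluation: percent inhibition of TR-FRET ratio; Replication: one well per compound, singlicate testing.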
DAX1 inh-1: NR0B1 (DAX1) inhibition | HEK293 Gal4-DAX1 luciferase reporter, luminescence | inhibition, % at 6.75 µM | P51843 | actives 0.99% (n = 340,000) | AID 504766;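 active = inhibition above the mean over all tested compounds plus 3 SD, cut at about 4.2% in these data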;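 note: 0% = DAX1-transfected cells with DMSO and 100% = empty-vector control cells with DMSO; inhibition shows as a rise in luminescence from relieved DAX1 repression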
Target sequence (P51843 207-470 limits assumed): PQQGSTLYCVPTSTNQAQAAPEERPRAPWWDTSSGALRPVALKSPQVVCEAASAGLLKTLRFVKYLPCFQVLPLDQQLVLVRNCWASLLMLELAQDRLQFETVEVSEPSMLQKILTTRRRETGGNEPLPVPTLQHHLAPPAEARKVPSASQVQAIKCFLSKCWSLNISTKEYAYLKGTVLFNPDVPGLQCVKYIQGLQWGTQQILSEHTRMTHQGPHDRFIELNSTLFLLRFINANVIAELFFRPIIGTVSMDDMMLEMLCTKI
DAX1 inh-2: blocks DAX1 repression of SF-1 activated StAR promoter. HEK293T StAR-luciferase reporter, SF-1/DAX-1 repression relief. inhibition, % at 6.8 µM. actives 1.1% (n = 370,000). AID 652010;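 active = inhibition above the mean over all tested compounds plus 3 SD, cut at about 3.6% in these data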;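 note: 0% = DAX-1 cells with DMSO and 100% = cells lacking DAX-1 with DMSO; higher inhibition means more luminescence from relief of DAX-1 repression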
NR2E3 ag-2: activates human NR2E3 receptor; CHO-S Gal4-NCOR/VP16-NR2E3 two-hybrid, luciferase; inhibition of corepressor binding, % at 3.98 µM; Q9Y5X4; AID 602229; actives 0.35% (n = 360,000);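 active = inhibition above the mean of all tested compounds plus 3 SD, cut at about 70% in these data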;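 note: 0% = DMSO with NR2E3 transfected cells and 100% = cells lacking NR2E3 construct; higher means lower luciferase signal from less NR2E3 corepressor binding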
GASC-1 inh: human JMJD2C demethylase inhibition | Q9H3R0 | GST-JMJD2C(1-420) H3K9me3 demethylation, DELFIA europium | inhibition, % at 2.35 µM | actives 0.069% (n = 330,000) | AID 2099;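 active = more than half of a compound's replicate wells show inhibition beyond 50%, single wells judged on their own value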;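 note: signal counts dimethyl H3K9 product captured on neutravidin plate; 0% = median of DMSO wells and 100% = 0.3 times that DMSO median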
Target sequence (Q9H3R0 1-420 limits assumed): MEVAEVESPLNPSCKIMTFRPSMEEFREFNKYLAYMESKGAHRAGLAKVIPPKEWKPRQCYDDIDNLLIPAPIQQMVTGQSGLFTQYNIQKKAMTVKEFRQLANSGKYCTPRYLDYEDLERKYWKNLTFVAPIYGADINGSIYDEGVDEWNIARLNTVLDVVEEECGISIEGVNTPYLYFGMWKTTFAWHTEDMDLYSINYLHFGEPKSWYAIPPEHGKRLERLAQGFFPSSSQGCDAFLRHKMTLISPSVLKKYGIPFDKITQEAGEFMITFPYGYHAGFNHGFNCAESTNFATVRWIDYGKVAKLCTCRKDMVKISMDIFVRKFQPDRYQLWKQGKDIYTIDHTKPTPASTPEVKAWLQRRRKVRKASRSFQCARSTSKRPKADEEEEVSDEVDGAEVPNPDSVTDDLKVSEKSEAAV
SMARCA2 act: activators of SMARCA2 function; MG213 cells, MMTV-luciferase reporter, dexamethasone, overnight; activation, % at 9.1 µM; actives 1% (n = 370,000); in the data active = activation above about 7.8%;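 note: 0% = vehicle wells and 100% = reference activator wells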
* = called active by the depositor.

For CCCCCCn1cc(CN2CC(N(C)CC)CS2(=O)=O)nn1 (stereo not drawn) the results were DAX1 inh-2 3.7*, NR2E3 ag-2 2.7 and SMARCA2 act -3.7.
For CC(C)n1nnnc1C1(C)Cn2nccc2C(=O)N1Cc1cccc(C(F)(F)F)c1 (stereo not drawn) the results were DAX1 inh-2 -0.2 and SMARCA2 act -2.7.
For O=C(Cc1ccc(Br)cc1)c1ccc(O)cc1O the results were NR2E3 ag-1 2.2, DAX1 inh-1 1.6, DAX1 inh-2 0.6, NR2E3 ag-2 -79.4, GASC-1 inh 3.8 and SMARCA2 act 3.7.
`CC(C)(C)C(=O)NC1CCCCN(Cc2cccc(Cl)c2)C1=O` (stereo not drawn) gave DAX1 inh-2 -3.0 and SMARCA2 act -3.1.
CCOc1ccc(-c2nnc(-c3cccs3)o2)cc1OCC was read as NR2E3 ag-1 1.4, DAX1 inh-1 1.4, DAX1 inh-2 0.3, NR2E3 ag-2 -79.2, GASC-1 inh -2.4 and SMARCA2 act 2.1.
`COc1ccc(C(=O)Nc2nccs2)cc1` gave NR2E3 ag-1 -0.6, DAX1 inh-1 5.7*, DAX1 inh-2 1.6, NR2E3 ag-2 -69.1, GASC-1 inh -1.7 and SMARCA2 act 5.7.
For O=C1CC(c2ccc3c(c2)OCCO3)Oc2ccc([N+](=O)[O-])cc21 (stereo not drawn) the results were NR2E3 ag-1 1.6, DAX1 inh-1 4.7*, DAX1 inh-2 0.0, NR2E3 ag-2 -27.2, GASC-1 inh -6.1 and SMARCA2 act -2.8.
CN(C)c1cccc(/C=C2\CC3(OC(=O)c4ccc(Cl)cc4)CCCN2C3)c1 (stereo not drawn) was read as DAX1 inh-2 -0.3 and SMARCA2 act 1.8.
Screening Cc1ccc(-c2c(NC(=O)C3CC3)nc3ncccn23)cc1 returned DAX1 inh-2 1.1 and SMARCA2 act 0.0.
For Cc1ccccc1NC(=O)NCCN1C(=O)C2C3C=CC(C3)C2C1=O (stereo not drawn) the results were NR2E3 ag-1 2.0, DAX1 inh-1 4.7*, DAX1 inh-2 0.0, NR2E3 ag-2 -6.1, GASC-1 inh -5.8 and SMARCA2 act 0.4.
For Cc1ccc(NC(=O)[C@H]2CC(=O)O[C@@H]2c2ccccc2)c(C)c1 the results were DAX1 inh-2 -0.1 and SMARCA2 act -4.5.
For Cc1cccn2c(=O)c(C(=O)NC3CC(C)CC(C)(C)C3)c(O)nc12 (stereo not drawn) the results were NR2E3 ag-1 2.3, DAX1 inh-1 0.2, DAX1 inh-2 0.0, NR2E3 ag-2 -4.3, GASC-1 inh 52.5* and SMARCA2 act 2.9.
CC(=O)NCCNc1nc(NC(C)C)nc2cc(-c3ccccc3)sc12 was read as DAX1 inh-2 -0.7, NR2E3 ag-2 31.8 and SMARCA2 act -1.7.
Screening Cc1ccccc1N(C)C(=O)CN1CCN(c2nc(-c3ccccc3)cs2)CC1 returned DAX1 inh-2 -1.1 and SMARCA2 act -4.5.
`O=C(Cn1ncc(N2CCOCC2)c(Cl)c1=O)c1ccc(Cl)cc1` gave NR2E3 ag-1 -0.9, DAX1 inh-1 5.4*, DAX1 inh-2 -0.3, NR2E3 ag-2 -23.8, GASC-1 inh -0.8 and SMARCA2 act 1.2.
`Cc1cc(NCc2ccccn2)n2ncc(-c3ccccc3)c2n1` gave NR2E3 ag-1 3.7, DAX1 inh-1 4.7*, DAX1 inh-2 2.8, NR2E3 ag-2 -72.2, GASC-1 inh -5.8 and SMARCA2 act -3.0.
For Cc1cc(Nc2ccc(C)c(Br)c2)n2nc(C)nc2n1 the results were NR2E3 ag-1 1.1, DAX1 inh-1 4.4*, DAX1 inh-2 -0.3, NR2E3 ag-2 10.3, GASC-1 inh 0.1 and SMARCA2 act -0.6.
O=C(C1CCCN(S(=O)(=O)c2cccs2)C1)N1CCN(Cc2ccccc2)CC1 (stereo not drawn) was read as DAX1 inh-2 -0.6 and SMARCA2 act -6.0.
For O=S(=O)(Nc1ccc(Cl)nn1)c1ccccc1 the results were NR2E3 ag-1 6.3, DAX1 inh-1 -1.8, DAX1 inh-2 0.0, NR2E3 ag-2 15.2, GASC-1 inh -5.4 and SMARCA2 act -3.9.
Screening O=C(C[n+]1ccccc1)N1c2ccccc2Sc2ccccc21 returned NR2E3 ag-1 2.4, DAX1 inh-1 4.5*, DAX1 inh-2 -0.9, NR2E3 ag-2 -13.7, GASC-1 inh -18.6 and SMARCA2 act -4.5.
`Cc1ccc2nc(N3C(=O)C(O)=C(C(=O)c4ccc(C)o4)C3c3ccco3)sc2c1` (stereo not drawn) gave NR2E3 ag-1 13.4, DAX1 inh-1 0.1, DAX1 inh-2 4.1*, NR2E3 ag-2 -55.5, GASC-1 inh -10.0 and SMARCA2 act 1.6.
For COc1cccc(-c2nc(=S)c3c(o2)CCCC3)c1 the results were NR2E3 ag-1 3.9, DAX1 inh-1 5.1*, DAX1 inh-2 3.7*, NR2E3 ag-2 -74.4, GASC-1 inh -35.0 and SMARCA2 act 5.6.
For COc1ccc(C=NNC(=O)NN=Cc2ccc(OC)c(OC)c2)cc1OC the results were DAX1 inh-1 5.0*, DAX1 inh-2 0.8, NR2E3 ag-2 -46.2 and SMARCA2 act 5.0.
`O=C(NCc1ccccc1)c1ccc(CO)cc1` gave DAX1 inh-2 -0.7 and SMARCA2 act -1.0.
Screening O=C(Nc1ccc(Cl)c(Cl)c1)c1cccnc1 returned NR2E3 ag-1 -2.8, DAX1 inh-1 6.3*, DAX1 inh-2 0.1, NR2E3 ag-2 -26.3, GASC-1 inh -3.1 and SMARCA2 act 2.4.
Screening Cc1cccc(NC(=O)NCCN2C(=O)C3C4C=CC(C4)C3C2=O)c1 (stereo not drawn) returned NR2E3 ag-1 2.1, DAX1 inh-1 3.1, DAX1 inh-2 1.1, NR2E3 ag-2 -22.1, GASC-1 inh 2.6 and SMARCA2 act -0.7.
For Clc1ccc(OCCCN2CCCC2)cc1Cl the results were NR2E3 ag-1 -0.8, DAX1 inh-1 0.1, DAX1 inh-2 0.1, NR2E3 ag-2 15.1, GASC-1 inh 2.8 and SMARCA2 act 7.8*.
c1ccc(COc2ccc(OCCN3CCCC3)cc2)cc1 was read as NR2E3 ag-1 -5.0, DAX1 inh-1 -1.6, DAX1 inh-2 0.5, NR2E3 ag-2 1.1, GASC-1 inh 10.4 and SMARCA2 act 0.0.

Source: PubChem (several laboratories)
